# Source: PubChem BioAssay
# In the library only some 2.4% were active in any assay of this set; here they are far more common.
# TNF death inh = TNF-alpha cell death inhibition in Jurkat FADD-/- cells; Jurkat FADD-/- TNF necroptosis rescue, ATP luminescence, 24 h; 0 = TNF only, 100 = no-TNF cells; activation (protection from cell death), % at 10 µM; 220,000 tested, 0.068% active; AID 463075;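 active = activation, meaning protection from cell death, of at least 50% relative to plate controls; inactive = activation below 50%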;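 note: necroptosis triggered by 40 ng/mL TNF-alpha added together with compound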
# Hck Nef HTS = human Hck-Nef kinase inhibition. 220,000 tested, 0.68% active. AID 463187. inhibition, % at 20 µM. Recombinant Hck-YEEI plus Nef, Z-Lyte FRET kinase assay. P08631;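 active = Hck-Nef kinase inhibition above about 50%, limit read from the data; inactive = inhibition below that limit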;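 note: 0% = DMSO with Hck plus Nef and 100% = Hck alone without Nef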
# Target sequence (P08631 whole entry, looked up): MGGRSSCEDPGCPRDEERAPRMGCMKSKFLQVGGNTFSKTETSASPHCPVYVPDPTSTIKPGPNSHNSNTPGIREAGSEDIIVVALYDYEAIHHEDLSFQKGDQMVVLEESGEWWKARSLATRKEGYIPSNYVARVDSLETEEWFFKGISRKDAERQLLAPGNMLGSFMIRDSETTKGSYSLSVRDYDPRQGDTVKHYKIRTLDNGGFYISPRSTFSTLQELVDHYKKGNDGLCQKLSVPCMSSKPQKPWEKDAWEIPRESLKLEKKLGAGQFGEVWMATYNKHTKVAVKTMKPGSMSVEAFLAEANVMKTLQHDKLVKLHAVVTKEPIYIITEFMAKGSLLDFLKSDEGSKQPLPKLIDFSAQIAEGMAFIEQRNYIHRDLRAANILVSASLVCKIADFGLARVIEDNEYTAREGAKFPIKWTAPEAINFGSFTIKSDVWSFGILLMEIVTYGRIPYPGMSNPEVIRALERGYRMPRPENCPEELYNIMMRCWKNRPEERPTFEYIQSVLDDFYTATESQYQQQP
# Dynein cargo inh = dynein cargo transport inhibition; 3617.4 mouse cells, GR-EGFP nuclear translocation imaging; test concentration mostly 20 µM; stimulated with dexamethasone, 1 µM; active compounds read low; z-score, hits read low; 220,000 tested, 0.47% active;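 active = plate z-score of nuclear minus cytoplasmic receptor signal below a set negative limit, without overly bright fluorescence or cell loss, cut at about -3.5 in these data, passing the limit was not always enough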;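 note: z-score of nuclear minus cytoplasmic ring GR-EGFP intensity difference per well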
#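 Schedule: 48 h induction, then 1 h compound, then 30 min agonist, 37 °C. Buffer or medium: tetracycline-free induction medium containing charcoal-stripped FBS. Reagent: 1.0 µM final dexamethasone stimulus. Evaluation: nuclear versus cytoplasmic GR-EGFP signal, averaged per well. Signal: high-content fluorescence imaging after fixation.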
# zVAD death inh = blocks zVAD induced death of L929 cells. L929 zVAD necroptosis rescue, ATP luminescence, 24 h; with zVAD 60 µM. 220,000 tested, 0.38% active. viability rescue, % at 10 µM;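 active = activation, scaled between plate controls, above about 75%, limit read from the data; inactive = activation under that limit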;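 note: 0% = zVAD with DMSO and 100% = DMSO alone without zVAD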
# MDM2 E3 inh = inhibitors of human Mdm2 E3 ubiquitin ligase; cell-based MDM2 ubiquitination luciferase reporter, 2 h; 0 = plate control, 100 = twice control, blank-subtracted; 210,000 tested, 0.11% active; signal enhancement, % at 5 µM;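 active = signal enhancement of 30% or more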;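 note: luminescence tracks abundance of the self-degrading MDM2-luciferase fusion protein; higher signal means inhibition of MDM2 E3 ligase activity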
#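 Buffer or medium: Cells held in DMEM | Assay system: Stable mammalian line carrying autodegrading MDM2–luciferase fusion reporter | Quantity: 2000 cells/well | Times: 4 h settle plus 2 h compound, 37 °C | Doses: One concentration, 5 µM, with 0.2% DMSO | Technique: Luminescence with SteadyLite reagent, 15 min at room temperature | Benchmarks: Plate controls and plate blanks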
# Autophagy HCS = modulators of autophagy. calls only at 10 µM (by protocol). MEF GFP-LC3 puncta imaging; test concentration mostly 10 µM. 190,000 tested, 0.98% active;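 active = percentage of spot-positive cells more than 3 SD above its plate mean, without a fluorescence outlier flag or 80% toxicity; inconclusive = no clear call, values can overlap the other calls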;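 note: spot-positive cell cutoff set from DMSO-treated cells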
# Dynein confirm = dynein cargo transport inhibition, confirmation | 1,000 tested, 69% active | calls only at 20 µM | 3617.4 GR-EGFP nuclear translocation imaging, dexamethasone-induced | AID 463116 | shares compounds with Dynein cargo inh;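 active = inhibition of receptor movement into the nucleus at or above a set limit in both runs, with normal cell brightness and cell count; inconclusive = limit reached in only one run, brightness and count normal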;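 note: dexamethasone at 1 µM final in well for 30 min; nuclear minus cytoplasmic GR-EGFP mean intensity difference in channel 2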
# * hit, by the source's call; i = inactive; ? = inconclusive; / = no result given; + = active, no number.
SMILES,TNF death inh,Hck Nef HTS,Dynein cargo inh,zVAD death inh,MDM2 E3 inh,Autophagy HCS,Dynein confirm
CCOC(=O)c1c(NC(=S)N2CCOCC2)sc2c1CCN(C(=O)OCC)C2,-17,-4,-4.7*,31,-9,/,+
COc1ccc(CC(=O)Nn2c(-c3ccccc3)nc3ccccc3c2=O)cc1,1,-1,2,1,-8,i,/
O=C(CCCc1nc(-c2ccccc2Cl)no1)N1CCOCC1,0,11,-0.2,0,-17,i,/
O=C(Nc1ccc(F)cc1)c1nn(-c2ccccc2)c(=O)cc1Cl,-14,16,-5.4*,18,-20,i,+
C#CC(=O)N(c1cc(OC)ccc1OC)C(C(=O)NC1CCCC1)c1cccs1 (configuration not stated),-28,-1,-5.1*,0,-17,i,+
COc1cc2c(cc1OC)C(Cc1ccc(O)cc1)N(C)CC2 (configuration not stated),0,2,-4.7*,/,-8,i,i
O=C(NC1CCCCC1)C(c1cccnc1)N(C(=O)CCl)c1ccc(F)cc1 (configuration not stated),-14,2,-4.4*,1,-11,i,+
CC(C)(C)NCC(O)(c1ccc(Cl)cc1)c1ccc(Cl)cc1,3,22,-1.5,3,-14,i,/
COc1ccc(N=CC2=C(Nc3ccc(OC)cc3)c3c(C)nn(-c4ccccn4)c3CC2)cc1,-9,8,-4.3,1,/,i,i
O=C(CCl)N1N=C(c2cccs2)CC1c1ccco1 (configuration not stated),-7,17,-4.7*,-3,2,i,+
COc1cccc2c3c(c(C)nc12)CC(C)O3 (configuration not stated),-1,1,-0.19,0,-11,i,/
CC1=Nc2ccccc2/C1=C/c1nc(-c2ccc(C)s2)oc1O,2,8,-6.7,0,0,i,?
CC(NCCN(C)C)C(=O)C12CC3CC(CC(C3)C1)C2 (configuration not stated),2,12,2,0,-103,/,/
COc1cc(-n2c(=O)c3ccccc3n(CC(=O)c3ccc(Br)cc3)c2=O)cc(OC)c1OC,1,6,-0.27,1,0,i,/
COc1cccc(Nc2nc(-c3sc(NC(=O)c4ccccc4)nc3C)cs2)c1,-18,-1,-0.28,2,-9,i,/
CN(c1ccccc1)c1ccc(/C=C/[N+](=O)[O-])cc1,1,8,-3.6*,-1,2,i,i
COc1ccc(C2=CC(=O)N(Nc3ccccc3)C2=O)cc1,-3,28,-5.1*,-1,-10,i,+
CCN1CCN(C2=CC3=CC(=C(C#N)C#N)CCC3CC2)CC1 (configuration not stated),1,0,-5.2*,-1,-23,?,+
COc1cc(C(=O)Sc2ccc(C)cc2)cc(OC)c1OC,-18,1,-4.4*,0,-23,i,+
CC1(C)COC(/C=C/c2cccc([N+](=O)[O-])c2)=N1,-9,-14,-4.5*,68,-9,i,+
COc1ccccc1-[n+]1c(C)cc(/C=C2\Sc3ccccc3N2C)cc1C,-23,-32,-5,1,/,/,+
COc1ccc(N(C(=O)c2ccco2)C(C(=O)NC2CCCCC2)c2cccs2)cc1OC (configuration not stated),-1,6,0.38,0,7,i,/
O=C1NC(=S)S/C1=C/c1ccc(N2CCOCC2)o1,-2,2,0.8,14,-15,i,/
COc1ccc(C(C(=O)NC2CCCCC2)N(C(=O)CCl)c2cccc(Cl)c2)cc1 (configuration not stated),-15,1,-3.9*,1,-10,i,+
O=C(COc1ccc(Cl)cc1[N+](=O)[O-])N1CCCCCC1,1,6,0.33,0,-12,i,/
SMILES,TNF death inh,Hck Nef HTS,Dynein cargo inh,zVAD death inh,MDM2 E3 inh,Autophagy HCS,Dynein confirm
Cn1cc([N+](=O)[O-])c(C(=O)Nc2nc(-c3ccc(Cl)cc3)cs2)n1,-10,0,-3.9*,1,-9,i,+
COc1ccc(CN=Cc2[nH]c3ccc(Br)c(Cl)c3c2O)cc1,-15,-1,-5*,0,-7,i,+
CNC(=S)NC12CC3CC(CC(C3)C1)C2,-1,12,2.2,-1,-11,i,/
CSc1nncn1/N=C/c1ccc([N+](=O)[O-])cc1,-1,0,-0.57,1,0,i,/
N#CC1=C(N)C(C#N)(C#N)C(c2ccncc2)C2CN(C(=O)OCc3ccccc3)CC=C12 (configuration not stated),-10,9,-4,0,11,i,i
O=C(CCl)c1ccc2c(c1)CCN2C(=O)C1CC1,-8,29,-4.8*,-1,0,i,+
CCN(Cc1ccccc1)C(=O)C(C)OC(=O)c1cc(S(=O)(=O)Nc2c(C)n(C)n(-c3ccccc3)c2=O)ccc1C (configuration not stated),2,24,-0.083,0,-12,i,/
CC(C)(C)c1ccc(C(=O)Nc2ccc(NC(=O)c3ccco3)cc2)cc1,0,0,-0.34,14,-22,i,/
COc1ccc(C2C(C#N)=C(N)Oc3c2sc2nc(C)cc(C)c32)cc1 (configuration not stated),-22,-5,-3.9*,4,-35,i,i
Cc1noc(C)c1C(=O)N1CCN(c2ccc(OCc3ccccc3)cc2)CC1,0,14,1.5,-1,-17,/,/
COc1ccc(NC(=O)CSc2ncnc3c2nnn3-c2ccc(F)cc2)c(OC)c1,1,-14,1.7,0,-11,i,/
CCOC(=O)c1c(NC(=O)CCl)sc(CN(C)C)c1-c1ccccc1,-1,22,-5.2*,-3,-1,i,+
O=C(CCl)N1CCN2C(=O)c3ccccc3C12c1ccc(Cl)cc1 (configuration not stated),-15,20,-4.6*,54,7,i,+
NC(=O)N/N=C/c1c(Sc2nnnn2-c2ccccc2)nc2ccccn2c1=O,26,3,-5.3*,47,-8,/,i
Cc1nc2ccc([N+](=O)[O-])cc2nc1C,0,18,3.2,-1,2,i,/
CC[n+]1c(/C=C/C=C/N(C(C)=O)c2ccccc2)sc2cc(OC)ccc21,-7,3,-3.8*,-1,-6,?,+
